pEC50: −log10 of the molar value.
How the values were obtained:
HCT-15 = assay: Effective dose against HCT-15 cell line.; assay type: functional; conditions: Homo sapiens, read-out: ED50 (the source's name)
Outline: (§1)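 HCT-15 (MDR+) or NCI-H460 (MDR−) cells in growth medium treated with compounds over a range of concentrations for 48 h. Cells then trypsinized and counted per well with a Coulter counter. ED50 derived from cell number. Compounds at 1 μM or below were retested in both lines. Values reported as mean ± SD.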

NCI-H460 = assay: Effective dose against NCI-H460 cell line.; assay type: functional; conditions: Homo sapiens, read-out: ED50 (the source's name); outline: as §1
Mus musculus [1] = assay: (§2) Maximum plasma concentration following intravenous dosing, tested in vivo in mice; assay type: ADME, organism-based; design: route intravenous; conditions: in vivo
Mus musculus [2] = assay: (§3) Area under the curve following intravenous dosing, integrated compound concentration with respect to time, tested in vivo in mice; assay type: ADME, organism-based
[3] = Volume of distribution following intravenous dosing, tested in vivo in mice; assay type: ADME, organism-based; conditions: mouse, read-out: Vc
Mus musculus [4] = assay: Time to maximum plasma concentration following oral dosing, tested in vivo in mice; conditions: in vivo
[5] = Oral bioavailability in mouse; assay type: ADME, organism-based; conditions: in vivo
Mus musculus [6] = assay: (§4) Half-life following intravenous dosing, tested in vivo in mice; assay type: ADME, organism-based
[7] = Integrated compound concentration with respect to time following oral dosing, tested in vivo in mice; assay type: ADME, organism-based; conditions: mouse
[8] = as §2; assay type: ADME, organism-based; design: route intravenous; conditions: mouse, plasma
[9] = as §3; assay type: ADME, organism-based; conditions: mouse
[10] = Time to maximum plasma concentration following oral dosing, tested in vivo in mice; conditions: mouse, plasma
[11] = as §4; assay type: ADME, organism-based; conditions: mouse

Row | SMILES | pEC50 (HCT-15) | pEC50 (NCI-H460) | other results
1 | COc1cc(C2CN=C(c3ccc4c(c3)CCCN4C)O2)cc(OC)c1OC (configuration not stated) | 6.18 | 6.49 | –
2 | COc1ccc(C2=NCC(c3cc(OC)c(OC)c(OC)c3)O2)cc1N (configuration not stated) | 7.09 | 7.14 | –
3 | COc1cc(-c2nnc(-c3ccc(N(C)C)cc3)o2)cc(OC)c1OC | 4.04 | 3.97 | –
4 | COc1cc(C2OC(c3ccc(N(C)C)cc3)=NN2C(=O)CNC=O)cc(OC)c1OC (configuration not stated) | 7.46 | 7.40 | –
5 | COc1cc(OC)c(C2OC(c3ccc(N(C)C)cc3)=NN2C(C)=O)c(OC)c1 (configuration not stated) | 4.15 | 4.40 | –
6 | COC(=O)c1c(OC)cc(C2OC(c3ccc(N)c(C)c3)=NN2C(C)=O)cc1OC (configuration not stated) | 6.55 | 6.29 | –
7 | CCOC(=O)C(=O)N1N=C(c2ccc(N(C)C)cc2)OC1c1cc(OC)c(OC)c(OC)c1 (configuration not stated) | 4.35 | 4.48 | –
8 | COc1cc(C2COC(c3ccc(N(C)C)cc3)O2)cc(OC)c1OC (configuration not stated) | 5.62 | 5.08 | –
9 | COC(=O)N1N=C(c2ccc(N(C)C)cc2)OC1c1cc(OC)c(OC)c(OC)c1 (configuration not stated) | 4.40 | 3.97 | –
10 | COc1cc(C2OC(c3ccc(N(C)C)cc3)=NN2C(=O)CO)cc(OC)c1OC (configuration not stated) | 7.59 | 7.37 | –
11 | COc1cc(C2OC(c3ccc(N)c(C)c3)=NN2C(C)=O)cc2c1OCO2 (configuration not stated) | 6.21 | 6.20 | –
12 | CCCCNC(=O)c1c(OC)cc(C2OC(c3ccc(N)c(C)c3)=NN2C(C)=O)cc1OC (configuration not stated) | 3.75 | 4.22 | –
13 | COc1cc(C2CN=C(c3ccc4[nH]ccc4c3)O2)cc(OC)c1OC (configuration not stated) | 7.01 | 6.94 | –
14 | COc1cc(C2SC(c3ccc(N(C)C)cc3)=NN2C(C)=O)cc(OC)c1OC (configuration not stated) | 6.21 | 6.46 | –
15 | COc1cc(C2OC(c3ccc(N(C)C)cc3)=NN2C(=O)CN)cc(OC)c1OC (configuration not stated) | 6.19 | 6.18 | –
16 | COc1cc(C2OC(c3ccccc3N(C)C)=NN2C(C)=O)cc(OC)c1OC (configuration not stated) | 4.19 | 3.96 | –
17 | COc1ccc(C2OC(c3ccc(N(C)C)cc3)=NN2C(C)=O)cc1OC (configuration not stated) | 5.09 | 5.29 | –
18 | CC(=O)O[C@H]1C(=O)[C@@]2(C)[C@H]([C@H](OC(=O)c3ccccc3)[C@]3(O)C[C@H](OC(=O)[C@H](O)[C@@H](NC(=O)c4ccccc4)c4ccccc4)C(C)=C1C3(C)C)[C@]1(OC(C)=O)CO[C@@H]1C[C@@H]2O [PACLITAXEL] | 6.27 | 7.82 | –

Further compounds by rising pEC50 (HCT-15), results first:

Row | pEC50 (HCT-15) | pEC50 (NCI-H460) | SMILES | other results
19 | 3.44 | 3.00 | COc1cc(-c2cc(-c3ccc(N)c(C)c3)nn2C(C)=O)cc(OC)c1OC | –
20 | 3.64 | 3.00 | COc1cc(-c2nnc(-c3ccc(N(C)C)cc3)s2)cc(OC)c1OC | –
21 | 3.70 | 3.00 | COc1cc(OC)c(C2OC(c3ccc(N)c(C)c3)=NN2C(C)=O)cc1OC (configuration not stated) | –
22 | 4.10 | 4.13 | COc1cc(C2OC(c3ccc(N(C)C)cc3)=NN2C(=O)CN(C)C)cc(OC)c1OC (configuration not stated) | –
23 | 4.11 | 4.89 | COc1cc(C2OC(c3ccc(N(C)C)cc3)=NN2C(C)=O)cc(OC)c1OC(C)=O (configuration not stated) | –
24 | 5.12 | 5.17 | COc1ccc(C2OC(c3ccc(N(C)C)cc3)=NN2C(C)=O)c(OC)c1OC (configuration not stated) | –
25 | 5.37 | 4.14 | COc1cc(C2CN=C(c3ccc4nc(O)oc4c3)O2)cc(OC)c1OC (configuration not stated) | –
26 | 5.82 | 5.24 | CC(=O)N1N=C(c2ccc(N(C)C)cc2)OC1c1cc(C)c(C)c(C)c1 (configuration not stated) | –
27 | 6.21 | 6.09 | COc1cc(C2CN=C(c3ccc4c(c3)CCN4C)O2)cc(OC)c1OC (configuration not stated) | –
28 | 6.74 | 6.32 | COc1cc(C2OC(c3ccc(N(C)C)cc3)=NN2C(=O)CNC(C)=O)cc(OC)c1OC (configuration not stated) | –
29 | 6.80 | 6.59 | COc1cc(C2OC(c3cccc(N(C)C)c3)=NN2C(C)=O)cc(OC)c1OC (configuration not stated) | –
30 | 6.82 | 6.28 | COc1cc(C2OC(c3ccc(N(C)C)cc3)=NN2C(=O)CN=[N+]=[N-])cc(OC)c1OC (configuration not stated) | –
31 | 6.92 | 6.46 | COc1cc(C2CN=C(c3ccc(N(C)C)cc3)O2)cc(OC)c1OC (configuration not stated) | Cmax [8]: 0.891 µg/mL; AUC [9]: 3.41 µg·h/mL; Vd [3]: 3.3 L/kg; Tmax [10]: 54 min; bioavailability [5]: 49%; half-life [11]: 48 min; AUC [7]: 1.66 µg·h/mL
32 | 7.02 | 6.92 | COc1cc(C2OC(c3ccc(N(C)C)cc3)=NN2C=O)cc(OC)c1OC (configuration not stated) | –
33 | 7.09 | 7.20 | COc1cc(C2CN=C(c3ccc(C)c(N)c3)O2)cc(OC)c1OC (configuration not stated) | –
34 | 7.38 | 7.23 | COc1cc(C2OC(c3ccc(N)c(C)c3)=NN2C(C)=O)cc(OC)c1OC (configuration not stated) | Cmax (Mus musculus [1]): 0.059 µg/mL; AUC (Mus musculus [2]): 2.109 µg·h/mL; Vd [3]: 2.2 L/kg; T max (Mus musculus [4]): 102 min; bioavailability [5]: 7%; T1/2 (Mus musculus [6]): 66 min; AUC [7]: 0.147 µg·h/mL
35 | 7.48 | 7.36 | COc1cc(C2OC(c3ccc(N(C)C)cc3)=NN2C(C)=O)cc(OC)c1OC (configuration not stated) | Cmax (Mus musculus [1]): 0.113 µg/mL; AUC (Mus musculus [2]): 3.17 µg·h/mL; Vd [3]: 3.3 L/kg; T max (Mus musculus [4]): 24 min; bioavailability [5]: 4.9%; T1/2 (Mus musculus [6]): 66 min; AUC [7]: 0.155 µg·h/mL
36 | 7.72 | 7.14 | COc1cc(C2OC(c3ccc(N(C)C)cc3)=NN2C(=O)COC(C)=O)cc(OC)c1OC (configuration not stated) | –
37 | 7.74 | 7.55 | COc1cc(C2CN=C(c3ccc4c(ccn4C)c3)O2)cc(OC)c1OC (configuration not stated) | Cmax [8]: 0.799 µg/mL; AUC [9]: 5.12 µg·h/mL; Vd [3]: 1.4 L/kg; Tmax [10]: 24 min; bioavailability [5]: 35%; half-life [11]: 114 min; AUC [7]: 1.78 µg·h/mL

— ChEMBL document CHEMBL1134306, “New antimitotic agents with activity in multi-drug-resistant cell lines and in vivo efficacy in murine tumor models” (J Med Chem, 2001)
